ChEMBL document CHEMBL4376838, “Discovery of Novel Celastrol Derivatives as Hsp90-Cdc37 Interaction Disruptors with Antitumor Activity” (J Med Chem, 2019)

Tests used:
A549 [1] = test: Antiproliferative activity against human A549 cells assessed as inhibition of cell growth at 1.5 uM incubated for 48 hrs by MTT assay relative to control; format: functional; conditions: A549, 48 h, read-out: GI
A549 [2] = test: Antiproliferative activity against human A549 cells assessed as inhibition of cell growth incubated for 48 hrs by MTT assay; format: functional, cell-based; conditions: A549, 48 h
Procedure, shortened: (§1)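 MTT read-out. Cells seeded at 5.0 × 10⁴ cells/ml and cultured 24 h, then exposed to the drug over a range of concentrations for 48 h, with matching DMSO as control. MTT (5 mg/ml) added for 4 h, supernatant removed, formazan dissolved in DMSO, OD read at 570 nm. Run in triplicate, mean ± SD (n = 3).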

HepG2 = test: Antiproliferative activity against human HepG2 cells assessed as inhibition of cell growth incubated for 48 hrs by MTT assay; format: functional, cell-based; conditions: HepG2, 48 h; procedure, shortened: as §1
MCF7 = test: Antiproliferative activity against human MCF7 cells assessed as inhibition of cell growth incubated for 48 hrs by MTT assay; format: functional, cell-based; conditions: MCF7, 48 h; procedure, shortened: as §1
HOS = test: Antiproliferative activity against human HOS cells assessed as inhibition of cell growth incubated for 48 hrs by MTT assay; format: functional, cell-based; procedure, shortened: as §1

Compound | inhibition of growth at 1.5 µM (A549 [1]) [%] | also measured
COc1ccc(/C(C#N)=C/C(=O)OCCCCOC(=O)[C@]2(C)CC[C@]3(C)CC[C@]4(C)C5=CC=C6C(=CC(=O)C(O)=C6C)[C@]5(C)CC[C@@]4(C)[C@@H]3C2)cc1 | 9.57 | –
CC1=C(O)C(=O)C=C2C1=CC=C1[C@@]2(C)CC[C@@]2(C)[C@@H]3C[C@](C)(C(=O)OCCCCOC(=O)/C(C#N)=C/c4ccc(C)cc4)CC[C@]3(C)CC[C@]12C | 16.5 | –
CC1=C(O)C(=O)C=C2C1=CC=C1[C@@]2(C)CC[C@@]2(C)[C@@H]3C[C@](C)(C(=O)OCCOC(=O)/C=C/c4ccc(C(F)(F)F)cc4)CC[C@]3(C)CC[C@]12C | 26 | –
CC1=C(O)C(=O)C=C2C1=CC=C1[C@@]2(C)CC[C@@]2(C)[C@@H]3C[C@](C)(C(=O)OCCCCOC(=O)/C(C#N)=C/c4ccccc4)CC[C@]3(C)CC[C@]12C | 16.2 | –
CC1=C(O)C(=O)C=C2C1=CC=C1[C@@]2(C)CC[C@@]2(C)[C@@H]3C[C@](C)(C(=O)OC/C=C/COC(=O)/C=C(\C#N)c4ccccc4)CC[C@]3(C)CC[C@]12C | – | IC50 (A549 [2]): 3540 nM; IC50 (HepG2): 3450 nM; IC50 (MCF7): 2860 nM; IC50 (HOS): 4780 nM
CC1=C(O)C(=O)C=C2C1=CC=C1[C@@]2(C)CC[C@@]2(C)[C@@H]3C[C@](C)(C(=O)OCCCCOC(=O)/C=C/c4ccc(C(F)(F)F)cc4)CC[C@]3(C)CC[C@]12C | 6.19 | –
CC1=C(O)C(=O)C=C2C1=CC=C1[C@@]2(C)CC[C@@]2(C)[C@@H]3C[C@](C)(C(=O)OCCOC(=O)/C(C#N)=C/c4ccc(F)cc4)CC[C@]3(C)CC[C@]12C | 26.1 | –
COC(=O)[C@]12CCC(C)(C)C[C@H]1[C@H]1C(=O)C=C3[C@@]4(C)C=C(C#N)C(=O)C(C)(C)[C@@H]4CC[C@@]3(C)[C@]1(C)CC2 [BARDOXOLONE METHYL] | – | IC50 (A549 [2]): 520 nM; IC50 (HepG2): 520 nM; IC50 (MCF7): 850 nM; IC50 (HOS): 660 nM
COc1ccc(/C=C/C(=O)OCCOC(=O)[C@]2(C)CC[C@]3(C)CC[C@]4(C)C5=CC=C6C(=CC(=O)C(O)=C6C)[C@]5(C)CC[C@@]4(C)[C@@H]3C2)cc1 | 35.3 | –
CC1=C(O)C(=O)C=C2C1=CC=C1[C@@]2(C)CC[C@@]2(C)[C@@H]3C[C@](C)(C(=O)OCCCOC(=O)/C=C(\C#N)c4ccc(C(F)(F)F)cc4)CC[C@]3(C)CC[C@]12C | 24.5 | –
CC1=C(O)C(=O)C=C2C1=CC=C1[C@@]2(C)CC[C@@]2(C)[C@@H]3C[C@](C)(C(=O)OCCOC(=O)/C=C(\C#N)c4ccc(C)cc4)CC[C@]3(C)CC[C@]12C | 20.4 | –
CC1=C(O)C(=O)C=C2C1=CC=C1[C@@]2(C)CC[C@@]2(C)[C@@H]3C[C@](C)(C(=O)OCCCOC(=O)/C(C#N)=C/c4ccccc4)CC[C@]3(C)CC[C@]12C | 19.1 | –
COc1ccc(/C=C(\C#N)C(=O)OCCCCOC(=O)[C@]2(C)CC[C@]3(C)CC[C@]4(C)C5=CC=C6C(=CC(=O)C(O)=C6C)[C@]5(C)CC[C@@]4(C)[C@@H]3C2)cc1 | 3.07 | –
CC1=C(O)C(=O)C=C2C1=CC=C1[C@@]2(C)CC[C@@]2(C)[C@@H]3C[C@](C)(C(=O)OCCOC(=O)/C=C/c4ccccc4)CC[C@]3(C)CC[C@]12C | 23 | –
CC1=C(O)C(=O)C=C2C1=CC=C1[C@@]2(C)CC[C@@]2(C)[C@@H]3C[C@](C)(C(=O)OCCCOC(=O)/C=C/c4ccc(C(F)(F)F)cc4)CC[C@]3(C)CC[C@]12C | 37.6 | –
COc1ccc(/C=C(\C#N)C(=O)OCCCOC(=O)[C@]2(C)CC[C@]3(C)CC[C@]4(C)C5=CC=C6C(=CC(=O)C(O)=C6C)[C@]5(C)CC[C@@]4(C)[C@@H]3C2)cc1 | 18.6 | –
CC1=C(O)C(=O)C=C2C1=CC=C1[C@@]2(C)CC[C@@]2(C)[C@@H]3C[C@](C)(C(=O)OCCCCOC(=O)/C=C(\C#N)c4ccc(F)cc4)CC[C@]3(C)CC[C@]12C | 32.1 | –
CC1=C(O)C(=O)C=C2C1=CC=C1[C@@]2(C)CC[C@@]2(C)[C@@H]3C[C@](C)(C(=O)OCCCOC(=O)/C(C#N)=C/c4ccc(F)cc4)CC[C@]3(C)CC[C@]12C | 25 | –
CC1=C(O)C(=O)C=C2C1=CC=C1[C@@]2(C)CC[C@@]2(C)[C@@H]3C[C@](C)(C(=O)OCCCOC(=O)/C(C#N)=C/c4ccc(C(F)(F)F)cc4)CC[C@]3(C)CC[C@]12C | 19.4 | –
CC1=C(O)C(=O)C=C2C1=CC=C1[C@@]2(C)CC[C@@]2(C)[C@@H]3C[C@](C)(C(=O)OCCCCOC(=O)/C=C(\C#N)c4ccc(C)cc4)CC[C@]3(C)CC[C@]12C | 9.74 | –
CC1=C(O)C(=O)C=C2C1=CC=C1[C@@]2(C)CC[C@@]2(C)[C@@H]3C[C@](C)(C(=O)OCCCOC(=O)/C=C(\C#N)c4ccc(C)cc4)CC[C@]3(C)CC[C@]12C | 21.6 | –

Compound | inhibition of growth at 1.5 µM (A549 [1]) [%] | also measured
CC1=C(O)C(=O)C=C2C1=CC=C1[C@@]2(C)CC[C@@]2(C)[C@@H]3C[C@](C)(C(=O)OCCCCOC(=O)/C(C#N)=C/c4ccc(C(F)(F)F)cc4)CC[C@]3(C)CC[C@]12C | 7.85 | –
COc1ccc(/C=C/C(=O)OCCCCOC(=O)[C@]2(C)CC[C@]3(C)CC[C@]4(C)C5=CC=C6C(=CC(=O)C(O)=C6C)[C@]5(C)CC[C@@]4(C)[C@@H]3C2)cc1 | 20.6 | –
CC1=C(O)C(=O)C=C2C1=CC=C1[C@@]2(C)CC[C@@]2(C)[C@@H]3C[C@](C)(C(=O)OCCCCOC(=O)/C=C(\C#N)c4ccccc4)CC[C@]3(C)CC[C@]12C | 3.19 | –
CC1=C(O)C(=O)C=C2C1=CC=C1[C@@]2(C)CC[C@@]2(C)[C@@H]3C[C@](C)(C(=O)OCCCCOC(=O)/C=C/c4ccc(F)cc4)CC[C@]3(C)CC[C@]12C | 14.7 | –
CC1=C(O)C(=O)C=C2C1=CC=C1[C@@]2(C)CC[C@@]2(C)[C@@H]3C[C@](C)(C(=O)OCCCCOC(=O)/C=C(\C#N)c4ccc(C(F)(F)F)cc4)CC[C@]3(C)CC[C@]12C | 18.3 | –
CC1=C(O)C(=O)C=C2C1=CC=C1[C@@]2(C)CC[C@@]2(C)[C@@H]3C[C@](C)(C(=O)OCCOC(=O)/C=C/c4ccc(F)cc4)CC[C@]3(C)CC[C@]12C | 27.7 | –
CC1=C(O)C(=O)C=C2C1=CC=C1[C@@]2(C)CC[C@@]2(C)[C@@H]3C[C@](C)(C(=O)OCCCCOC(=O)/C=C/c4ccc(C)cc4)CC[C@]3(C)CC[C@]12C | 19.9 | –
CC1=C(O)C(=O)C=C2C1=CC=C1[C@@]2(C)CC[C@@]2(C)[C@@H]3C[C@](C)(C(=O)OCCOC(=O)/C(C#N)=C/c4ccc(C)cc4)CC[C@]3(C)CC[C@]12C | 29.9 | –
CC1=C(O)C(=O)C=C2C1=CC=C1[C@@]2(C)CC[C@@]2(C)[C@@H]3C[C@](C)(C(=O)OCCOC(=O)/C(C#N)=C/c4ccccc4)CC[C@]3(C)CC[C@]12C | 24.3 | –
CC1=C(O)C(=O)C=C2C1=CC=C1[C@@]2(C)CC[C@@]2(C)[C@@H]3C[C@](C)(C(=O)OCCCOC(=O)/C=C/c4ccccc4)CC[C@]3(C)CC[C@]12C | 33.2 | –
CC1=C(O)C(=O)C=C2C1=CC=C1[C@@]2(C)CC[C@@]2(C)[C@@H]3C[C@](C)(C(=O)OCCCOC(=O)/C(C#N)=C/c4ccc(C)cc4)CC[C@]3(C)CC[C@]12C | 34.7 | –
COc1ccc(/C=C(\C#N)C(=O)OCCOC(=O)[C@]2(C)CC[C@]3(C)CC[C@]4(C)C5=CC=C6C(=CC(=O)C(O)=C6C)[C@]5(C)CC[C@@]4(C)[C@@H]3C2)cc1 | 16.6 | –
CC1=C(O)C(=O)C=C2C1=CC=C1[C@@]2(C)CC[C@@]2(C)[C@@H]3C[C@](C)(C(=O)OCCOC(=O)/C=C/c4ccc(C)cc4)CC[C@]3(C)CC[C@]12C | 28.6 | –
CC1=C(O)C(=O)C=C2C1=CC=C1[C@@]2(C)CC[C@@]2(C)[C@@H]3C[C@](C)(C(=O)OCCCOC(=O)/C=C/c4ccc(C)cc4)CC[C@]3(C)CC[C@]12C | 29.1 | –
CC1=C(O)C(=O)C=C2C1=CC=C1[C@@]2(C)CC[C@@]2(C)[C@@H]3C[C@](C)(C(=O)OCCCOC(=O)/C=C/c4ccc(F)cc4)CC[C@]3(C)CC[C@]12C | 37.6 | –
CC1=C(O)C(=O)C=C2C1=CC=C1[C@@]2(C)CC[C@@]2(C)[C@@H]3C[C@](C)(C(=O)OCCOC(=O)/C=C(\C#N)c4ccc(C(F)(F)F)cc4)CC[C@]3(C)CC[C@]12C | 33.3 | –
COc1ccc(/C=C/C(=O)OCCCOC(=O)[C@]2(C)CC[C@]3(C)CC[C@]4(C)C5=CC=C6C(=CC(=O)C(O)=C6C)[C@]5(C)CC[C@@]4(C)[C@@H]3C2)cc1 | 34.1 | –
CC1=C(O)C(=O)C=C2C1=CC=C1[C@@]2(C)CC[C@@]2(C)[C@@H]3C[C@](C)(C(=O)OCCCCOC(=O)/C(C#N)=C/c4ccc(F)cc4)CC[C@]3(C)CC[C@]12C | 19 | –
CC1=C(O)C(=O)C=C2C1=CC=C1[C@@]2(C)CC[C@@]2(C)[C@@H]3C[C@](C)(C(=O)OCCOC(=O)/C(C#N)=C/c4ccc(C(F)(F)F)cc4)CC[C@]3(C)CC[C@]12C | 16 | –
CC1=C(O)C(=O)C=C2C1=CC=C1[C@@]2(C)CC[C@@]2(C)[C@@H]3C[C@](C)(C(=O)OCCCCOC(=O)/C=C/c4ccccc4)CC[C@]3(C)CC[C@]12C | 13.3 | –
